Experimental data as given in paper PMC2782447 (Apoptosis : an international journal on programmed cell …, 2008).
The star is where a group is joined. pNA = O=[N+]([O-])c1ccc(N*)cc1

Experiments:
caspase-3 [1] = molecular target: T1, caspase-3 (Homo sapiens, UniProt P42574); assay: Crystal structure of caspase-3/LDESD; format: binding; conditions: crystal structure caspase-3/LDESD, 1.61 Å, PDB 3EDQ
T1 sequence (P42574 29-175 limits assumed): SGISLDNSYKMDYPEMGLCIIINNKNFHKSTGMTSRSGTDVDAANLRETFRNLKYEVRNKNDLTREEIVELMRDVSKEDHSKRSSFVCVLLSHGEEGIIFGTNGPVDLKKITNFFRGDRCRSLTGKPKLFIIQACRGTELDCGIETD
T1 sequence (P42574 176-277 limits assumed): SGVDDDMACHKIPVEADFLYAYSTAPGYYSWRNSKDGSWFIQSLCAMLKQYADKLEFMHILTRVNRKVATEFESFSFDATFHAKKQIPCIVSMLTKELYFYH

caspase-7 [2] = molecular target: T2, caspase-7 (Homo sapiens, UniProt P55210); assay: Crystal structure of caspase-7/LDESD; format: binding; conditions: crystal structure caspase-7/LDESD, 2.45 Å, PDB 3EDR
T2 sequence (P55210 24-198 limits assumed): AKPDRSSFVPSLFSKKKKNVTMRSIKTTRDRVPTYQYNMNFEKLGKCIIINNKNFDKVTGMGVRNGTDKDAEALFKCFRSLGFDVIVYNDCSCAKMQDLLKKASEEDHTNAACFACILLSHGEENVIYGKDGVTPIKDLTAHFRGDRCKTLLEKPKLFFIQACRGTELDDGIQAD
T2 sequence (P55210 207-303 limits assumed): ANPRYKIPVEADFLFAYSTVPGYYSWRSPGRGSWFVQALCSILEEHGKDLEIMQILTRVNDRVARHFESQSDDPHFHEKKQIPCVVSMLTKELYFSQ

caspase-6 = molecular target: T3, caspase-6 (Homo sapiens, UniProt P55212); assay: Colorimetric substrate hydrolysis by caspase-6; format: biochemical; conditions: for kcat/Km: 50 mM HEPES, pH 7.25, 100 mM NaCl, 10% sucrose, 0.1% CHAPS, 405 nm, triplicate; for Relative kcat/Km (relative activity): relative to DEVD = 100%
T3 sequence (P55212 25-179 limits assumed): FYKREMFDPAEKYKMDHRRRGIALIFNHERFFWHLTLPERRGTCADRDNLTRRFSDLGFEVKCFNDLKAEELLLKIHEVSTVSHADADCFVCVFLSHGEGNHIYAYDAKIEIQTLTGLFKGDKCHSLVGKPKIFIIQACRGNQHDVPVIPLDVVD
T3 sequence (P55212 194-293 limits assumed): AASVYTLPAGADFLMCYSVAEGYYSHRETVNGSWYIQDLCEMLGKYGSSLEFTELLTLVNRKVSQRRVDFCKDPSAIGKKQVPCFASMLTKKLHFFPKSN
Method in brief: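 It was purified by Ni-NTA and S-100 gel filtration and self-processed into active subunits. Assays used 50 mM HEPES pH 7.25, 100 mM NaCl, 10% sucrose, 0.1% CHAPS, with pNA substrates at varied concentrations, A405, in triplicate.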

caspase-3 [3] = molecular target: T1, caspase-3; assay: Colorimetric substrate hydrolysis by caspase-3; format: biochemical; conditions: for Relative kcat/Km (relative activity): relative to DEVD = 100%, caspase-3, pH 7.5
caspase-7 [4] = molecular target: T2, caspase-7; assay: Colorimetric substrate hydrolysis by caspase-7; format: biochemical; conditions: relative to DEVD = 100%; caspase-7, pH 7.5
caspase-8 = caspase-8 (Homo sapiens, UniProt Q14790); assay: Colorimetric substrate hydrolysis by caspase-8; format: biochemical; conditions: relative to DEVD = 100%; caspase-8, pH 7.5
caspase-8, sequence (Q14790 217-374 limits assumed): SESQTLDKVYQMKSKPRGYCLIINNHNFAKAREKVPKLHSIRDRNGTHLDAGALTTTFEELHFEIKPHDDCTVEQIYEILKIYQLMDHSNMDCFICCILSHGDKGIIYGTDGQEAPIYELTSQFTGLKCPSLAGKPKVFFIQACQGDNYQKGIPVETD
caspase-8, sequence (Q14790 385-479 limits assumed): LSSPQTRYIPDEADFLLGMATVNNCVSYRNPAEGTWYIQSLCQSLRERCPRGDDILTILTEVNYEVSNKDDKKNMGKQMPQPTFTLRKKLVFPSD

Substance	covalent binding mode (active site cysteine with aldehyde) (caspase-3 [1])	covalent binding mode (active site cysteine with aldehyde) (caspase-7 [2])	kcat/Km (caspase-6) [min^−1μM^−1]	kcat/Km fold higher than DEVD (caspase-6; LEHD versus DEVD, caspase-6, pH 7.25) [fold]	activity of QDEVD compared with DEVD, in words (caspase-3 [3]; caspase-3)	Relative kcat/Km (relative activity) (caspase-3 [3]) [%]	substrate preference, in words (caspase-6; caspase-6, polar P5)	Relative kcat/Km (relative activity) (caspase-6; caspase-6, pH 7.25) [%]	Relative kcat/Km (relative activity) (caspase-7 [4]) [%]	Relative kcat/Km (relative activity) (caspase-8) [%]	increased hydrolysis relative to DEVD (caspase-3 [3]; caspase-3, increase over DEVD) [%]
Ac-LDESD-aldehyde	forms a hemithioacetal bond with the aldehyde group of the inhibitor	forms a hemithioacetal bond with the aldehyde group of the inhibitor	–	–	–	–	–	–	–	–	–
LEHD	–	–	0.19	3	–	–	–	–	–	–	–
Ac-QDEVD-pNA	–	–	0.086±0.01	–	the activity was similar for the tetrapeptide DEVD and the pentapeptide QDEVD	85	preference for polar P5 in QDEVD	148	67	18	–
Ac-LDEVD-pNA	–	–	0.068±0.01	–	–	146	–	118	56	20	50
